The source made the active and inactive calls. The rule behind the calls is not given here.
Tests used:
[1] = molecular target: Vascular endothelial growth factor receptor 2 (Homo sapiens) (UniProt P35968); assay: Inhibition of recombinant KDR (unknown origin) using poly (Glu, Tyr) 4:1 as substrate at 1000 nM incubated for 60 mins by ELISA relative to control
Procedure, shortened: (§1)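 Recombinant tyrosine kinases assayed on wells precoated with poly(Glu,Tyr)4:1 (20 µg/mL). ATP 10 µmol/L in HEPES pH 7.4 buffer with MgCl2, MnCl2, Na3VO4 and DTT; compound in 1% DMSO, 1% DMSO as control. Reaction 60 min at 37 °C. Phosphotyrosine detected with PY99 and HRP anti-mouse, o-phenylenediamine, A490. Inhibition % relative to control; two experiments.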

[2] = molecular target: Epidermal growth factor receptor (Homo sapiens) (UniProt P00533); assay: Inhibition of recombinant EGFR (unknown origin) using poly (Glu, Tyr) 4:1 as substrate at 1000 nM incubated for 60 mins by ELISA relative to control; procedure, shortened: as §1
Chain of Epidermal growth factor receptor (Homo sapiens) (P00533 whole entry): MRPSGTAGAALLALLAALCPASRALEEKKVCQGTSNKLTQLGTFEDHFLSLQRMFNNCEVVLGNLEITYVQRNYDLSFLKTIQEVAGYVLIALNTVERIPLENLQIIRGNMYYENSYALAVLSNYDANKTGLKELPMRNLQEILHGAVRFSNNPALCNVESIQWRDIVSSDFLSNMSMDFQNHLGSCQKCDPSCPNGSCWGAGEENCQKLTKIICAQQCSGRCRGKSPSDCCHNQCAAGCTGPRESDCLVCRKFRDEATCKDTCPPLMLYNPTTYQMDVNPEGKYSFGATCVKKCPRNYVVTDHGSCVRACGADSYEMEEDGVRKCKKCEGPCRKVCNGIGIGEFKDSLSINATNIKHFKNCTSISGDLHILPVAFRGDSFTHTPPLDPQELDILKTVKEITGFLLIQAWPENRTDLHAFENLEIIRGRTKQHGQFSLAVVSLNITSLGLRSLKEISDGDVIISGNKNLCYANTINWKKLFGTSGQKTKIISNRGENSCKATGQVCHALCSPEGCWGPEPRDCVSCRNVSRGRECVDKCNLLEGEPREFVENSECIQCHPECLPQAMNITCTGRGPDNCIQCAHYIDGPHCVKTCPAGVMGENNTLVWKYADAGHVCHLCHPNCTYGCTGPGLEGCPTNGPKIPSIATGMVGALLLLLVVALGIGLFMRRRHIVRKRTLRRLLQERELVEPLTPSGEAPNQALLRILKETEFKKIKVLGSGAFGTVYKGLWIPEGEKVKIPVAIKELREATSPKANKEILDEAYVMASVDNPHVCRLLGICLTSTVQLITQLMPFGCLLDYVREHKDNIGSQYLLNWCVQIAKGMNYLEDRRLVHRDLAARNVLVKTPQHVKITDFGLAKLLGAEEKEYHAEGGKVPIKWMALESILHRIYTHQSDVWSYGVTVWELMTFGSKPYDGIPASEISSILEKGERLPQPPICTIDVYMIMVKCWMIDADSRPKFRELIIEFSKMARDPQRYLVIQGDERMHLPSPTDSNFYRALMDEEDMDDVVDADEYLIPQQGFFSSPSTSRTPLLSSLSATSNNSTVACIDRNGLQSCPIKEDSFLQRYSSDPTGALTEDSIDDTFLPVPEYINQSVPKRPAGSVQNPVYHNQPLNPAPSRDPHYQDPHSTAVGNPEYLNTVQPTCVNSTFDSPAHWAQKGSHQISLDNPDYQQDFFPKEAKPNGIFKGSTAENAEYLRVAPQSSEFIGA

[3] = molecular target: T1, Hepatocyte growth factor receptor (Homo sapiens, UniProt P08581); assay: Inhibition of c-Met in human NCI-H441 cells assessed as inhibition of HGF-induced cell migration after 24 hrs by crystal violet staining based microscopic analysis
T1 sequence (P08581 whole entry): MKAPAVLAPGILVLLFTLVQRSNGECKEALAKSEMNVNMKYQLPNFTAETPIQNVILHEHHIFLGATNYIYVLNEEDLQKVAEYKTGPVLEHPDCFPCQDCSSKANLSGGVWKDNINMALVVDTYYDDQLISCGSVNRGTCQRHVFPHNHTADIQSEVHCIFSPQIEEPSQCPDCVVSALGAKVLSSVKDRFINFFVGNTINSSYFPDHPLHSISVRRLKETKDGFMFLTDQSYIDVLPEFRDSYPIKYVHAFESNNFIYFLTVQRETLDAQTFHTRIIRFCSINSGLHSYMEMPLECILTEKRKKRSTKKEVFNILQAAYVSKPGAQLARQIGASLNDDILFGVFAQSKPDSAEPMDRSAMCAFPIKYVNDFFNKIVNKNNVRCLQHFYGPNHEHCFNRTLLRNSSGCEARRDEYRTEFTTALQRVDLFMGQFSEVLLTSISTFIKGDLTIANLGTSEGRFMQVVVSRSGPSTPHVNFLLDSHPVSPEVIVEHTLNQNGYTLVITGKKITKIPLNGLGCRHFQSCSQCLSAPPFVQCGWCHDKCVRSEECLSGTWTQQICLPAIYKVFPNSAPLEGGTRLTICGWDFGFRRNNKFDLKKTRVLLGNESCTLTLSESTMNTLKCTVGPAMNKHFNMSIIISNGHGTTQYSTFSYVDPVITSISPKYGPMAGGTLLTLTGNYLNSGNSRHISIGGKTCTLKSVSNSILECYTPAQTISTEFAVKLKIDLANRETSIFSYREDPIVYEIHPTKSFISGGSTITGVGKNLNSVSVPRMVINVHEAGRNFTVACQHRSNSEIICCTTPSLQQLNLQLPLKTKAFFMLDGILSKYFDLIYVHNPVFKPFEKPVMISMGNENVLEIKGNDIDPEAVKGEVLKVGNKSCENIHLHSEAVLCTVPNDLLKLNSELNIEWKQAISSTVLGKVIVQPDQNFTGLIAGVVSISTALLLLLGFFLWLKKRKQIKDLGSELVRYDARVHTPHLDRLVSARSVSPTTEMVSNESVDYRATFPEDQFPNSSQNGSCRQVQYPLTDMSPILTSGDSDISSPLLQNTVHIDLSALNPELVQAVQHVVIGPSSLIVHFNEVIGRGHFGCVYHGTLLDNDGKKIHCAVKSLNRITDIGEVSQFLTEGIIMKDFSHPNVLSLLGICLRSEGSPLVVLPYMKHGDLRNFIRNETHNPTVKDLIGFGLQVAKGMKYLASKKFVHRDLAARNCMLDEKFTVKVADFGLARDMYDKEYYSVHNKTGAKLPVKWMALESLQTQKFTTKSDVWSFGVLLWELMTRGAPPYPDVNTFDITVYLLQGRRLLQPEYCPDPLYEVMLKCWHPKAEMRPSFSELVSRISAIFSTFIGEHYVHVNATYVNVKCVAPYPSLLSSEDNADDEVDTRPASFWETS
Procedure, shortened: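 NCI-H441 cells, 1.5×10^5 in serum-free medium, placed in upper Transwell chamber (8 µm pores; Matrigel-coated for invasion). Lower chamber serum-free medium ± HGF 100 ng/mL, with compound. After 24 h at 37 °C, non-migrated cells removed. Traversed cells stained with 0.1% crystal violet 15 min and imaged in 5 fields per filter. Three independent experiments.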

[4] = Antiproliferative activity against human PANC1 cells after 72 hrs by SRB or MTT assay; assay type: functional, cell-based; details: PANC-1, 72 h
Procedure, shortened: (§2)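 Cells seeded, exposed next day to a range of concentrations for 72 h. Growth read by sulforhodamine B or MTT. IC50 from four-parameter concentration-response fit. Each concentration tested at least in triplicate, with at least 2 experiments.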

[5] = Selectivity ratio of IC50 for human SNU1 cells to IC50 for human EBC1 cells; assay type: ADME, cell-based
[6] = molecular target: Receptor tyrosine-protein kinase erbB-4 (Homo sapiens) (UniProt Q15303); assay: Inhibition of recombinant ERBB4 (unknown origin) using poly (Glu, Tyr) 4:1 as substrate at 1000 nM incubated for 60 mins by ELISA relative to control; procedure, shortened: as §1
[7] = molecular target: Tyrosine-protein kinase receptor UFO (Homo sapiens, UniProt P30530); assay: Inhibition of recombinant AXL (unknown origin) using poly (Glu, Tyr) 4:1 as substrate incubated for 60 mins by ELISA
Chain of Tyrosine-protein kinase receptor UFO (P30530 whole entry): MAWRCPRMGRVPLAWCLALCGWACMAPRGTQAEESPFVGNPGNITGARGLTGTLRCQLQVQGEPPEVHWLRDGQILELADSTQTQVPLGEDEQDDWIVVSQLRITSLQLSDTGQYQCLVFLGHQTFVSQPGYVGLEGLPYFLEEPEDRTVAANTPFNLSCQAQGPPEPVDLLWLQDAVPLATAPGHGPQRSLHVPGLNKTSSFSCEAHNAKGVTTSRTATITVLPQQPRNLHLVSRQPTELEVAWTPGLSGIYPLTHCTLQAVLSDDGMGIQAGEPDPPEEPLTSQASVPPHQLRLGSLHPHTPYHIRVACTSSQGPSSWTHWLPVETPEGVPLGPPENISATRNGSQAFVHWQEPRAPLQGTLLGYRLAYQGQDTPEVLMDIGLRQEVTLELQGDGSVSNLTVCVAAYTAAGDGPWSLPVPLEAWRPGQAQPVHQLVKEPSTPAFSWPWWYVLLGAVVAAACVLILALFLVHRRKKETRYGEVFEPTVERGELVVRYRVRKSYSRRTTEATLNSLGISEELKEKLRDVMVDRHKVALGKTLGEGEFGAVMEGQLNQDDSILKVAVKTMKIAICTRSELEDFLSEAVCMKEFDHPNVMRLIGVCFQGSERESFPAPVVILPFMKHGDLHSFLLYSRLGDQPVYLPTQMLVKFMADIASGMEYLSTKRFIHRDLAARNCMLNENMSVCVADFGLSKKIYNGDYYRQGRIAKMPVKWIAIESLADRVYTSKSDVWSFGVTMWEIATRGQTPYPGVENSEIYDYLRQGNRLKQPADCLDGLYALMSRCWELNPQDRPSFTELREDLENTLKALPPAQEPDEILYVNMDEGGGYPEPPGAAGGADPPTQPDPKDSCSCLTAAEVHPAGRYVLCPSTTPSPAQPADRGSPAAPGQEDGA

[8] = AUC (0 to infinity) in Sprague-Dawley rat at 10 mg/kg, po administered as single dose; assay type: ADME, organism-based; parameters: dose 10 mg/kg, route oral, time infinity; details: in vivo
[9] = Selectivity ratio of IC50 for human 786-0 cells to IC50 for mouse BAF3 cells expressing TPR-MET; assay type: ADME, cell-based
Procedure, shortened: (§3)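 Both IC50s in each ratio come from one proliferation assay. Cells were seeded and exposed the next day to a range of concentrations for 72 h, then read by SRB or MTT. IC50s were fitted by four-parameter concentration–response, with each concentration at least in triplicate and at least 2 experiments. BaF3/TPR-Met is murine pre-B BaF3 transfected with TPR-MET and puromycin-selected.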

[10] = Selectivity ratio of IC50 for human NCI-H226 cells to IC50 for human EBC1 cells; assay type: ADME, cell-based; procedure, shortened: as §3
[11] = Selectivity ratio of IC50 for human Bel7404 cells to IC50 for mouse BAF3 cells expressing TPR-MET; assay type: ADME, cell-based; procedure, shortened: as §3
[12] = Selectivity ratio of IC50 for human NCI-H661 cells to IC50 for mouse BAF3 cells expressing TPR-MET; assay type: ADME, cell-based; procedure, shortened: as §3
[13] = molecular target: Vascular endothelial growth factor receptor 1 (Homo sapiens) (UniProt P17948); assay: Inhibition of recombinant FLT1 (unknown origin) using poly (Glu, Tyr) 4:1 as substrate at 1000 nM incubated for 60 mins by ELISA relative to control; procedure, shortened: as §1
[14] = Selectivity ratio of IC50 for human SGC7901 cells to IC50 for human EBC1 cells; assay type: ADME, cell-based; details: sgc-7901
Procedure, shortened: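 Each cell line was seeded in 96-well plates, then exposed the next day to a range of compound concentrations for 72 h. Growth was read by SRB or MTT assay, and IC50 was fitted by a four-parameter concentration-response curve. Each concentration was run at least in triplicate, in at least 2 experiments. BaF3/TPR-Met are murine pre-B BaF3 cells transfected with TPR-MET cDNA and selected in puromycin.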

[15] = Selectivity ratio of IC50 for human NCI-H1299 cells to IC50 for mouse BAF3 cells expressing TPR-MET; assay type: ADME, cell-based; procedure, shortened: as §3
[16] = Selectivity ratio of IC50 for human BGC823 cells to IC50 for mouse BAF3 cells expressing TPR-MET; assay type: ADME, cell-based; procedure, shortened: as §3
[17] = molecular target: Receptor tyrosine-protein kinase erbB-2 (Homo sapiens) (UniProt P04626); assay: Inhibition of recombinant ERBB2 (unknown origin) using poly (Glu, Tyr) 4:1 as substrate at 1000 nM incubated for 60 mins by ELISA relative to control; procedure, shortened: as §1
[18] = Selectivity ratio of IC50 for human AGS cells to IC50 for human MKN45 cells; assay type: ADME, cell-based; procedure, shortened: as §3
AGS = assay: Antiproliferative activity against human AGS cells after 72 hrs by SRB or MTT assay; assay type: functional, cell-based; procedure, shortened: as §2
[19] = Antiproliferative activity against human U87MG cells after 72 hrs by SRB or MTT assay; assay type: functional, cell-based, U-87MG ATCC; details: U-87 MG; procedure, shortened: as §2
[20] = molecular target: T1, Hepatocyte growth factor receptor; assay: Inhibition of c-Met in human EBC1 cells assessed as reduction in ERK phosphorylation at Threonine 202 at 10 nM after 1 hr by Western blot analysis; assay type: cell-based
Procedure, shortened: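 EBC-1 or MKN45 cells treated with compound 1 h at 37 °C without HGF, then lysed in 1× SDS sample buffer. Lysates run on 10% SDS-PAGE and transferred to nitrocellulose. Probed with antibodies to c-Met, phospho-c-Met, phospho-ERK1/2, phospho-AKT, AKT and GAPDH, then HRP secondary. ECL detection.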

[21] = Selectivity ratio of IC50 for human BGC823 cells to IC50 for human EBC1 cells; assay type: ADME, cell-based; details: bgc-823; procedure, shortened: as §3
[22] = Selectivity ratio of IC50 for human NCI-H661 cells to IC50 for human MKN45 cells; assay type: ADME, cell-based; details: mkn-45; procedure, shortened: as §3
[23] = molecular target: Tyrosine-protein kinase receptor UFO (Homo sapiens) (UniProt P30530); details: 1000 nM
Chain of Tyrosine-protein kinase receptor UFO (Homo sapiens) (P30530 whole entry): as above

[24] = molecular target: T1, Hepatocyte growth factor receptor; assay: Inhibition of c-Met in HGF stimulated human U87MG cells assessed as reduction in ERK phosphorylation at Tyrosine 204 at 10 nM after 1 hr by Western blot analysis; assay type: cell-based; details: U-87MG ATCC
Procedure, shortened: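 U87MG cells serum-starved 24 h, pretreated with compound 1 h at 37 °C, then stimulated with HGF (100 ng/mL) for 15 min. Lysed in 1× SDS sample buffer, resolved by 10% SDS-PAGE and blotted to nitrocellulose. Probed for phospho-c-Met, phospho-ERK1/2, phospho-AKT and totals, with GAPDH as loading control. ECL detection.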

[25] = molecular target: Tyrosine-protein kinase receptor TYRO3 (Homo sapiens, UniProt Q06418); assay: Inhibition of recombinant TYRO3 (unknown origin) using poly (Glu, Tyr) 4:1 as substrate incubated for 60 mins by ELISA
Chain of Tyrosine-protein kinase receptor TYRO3 (Q06418 whole entry): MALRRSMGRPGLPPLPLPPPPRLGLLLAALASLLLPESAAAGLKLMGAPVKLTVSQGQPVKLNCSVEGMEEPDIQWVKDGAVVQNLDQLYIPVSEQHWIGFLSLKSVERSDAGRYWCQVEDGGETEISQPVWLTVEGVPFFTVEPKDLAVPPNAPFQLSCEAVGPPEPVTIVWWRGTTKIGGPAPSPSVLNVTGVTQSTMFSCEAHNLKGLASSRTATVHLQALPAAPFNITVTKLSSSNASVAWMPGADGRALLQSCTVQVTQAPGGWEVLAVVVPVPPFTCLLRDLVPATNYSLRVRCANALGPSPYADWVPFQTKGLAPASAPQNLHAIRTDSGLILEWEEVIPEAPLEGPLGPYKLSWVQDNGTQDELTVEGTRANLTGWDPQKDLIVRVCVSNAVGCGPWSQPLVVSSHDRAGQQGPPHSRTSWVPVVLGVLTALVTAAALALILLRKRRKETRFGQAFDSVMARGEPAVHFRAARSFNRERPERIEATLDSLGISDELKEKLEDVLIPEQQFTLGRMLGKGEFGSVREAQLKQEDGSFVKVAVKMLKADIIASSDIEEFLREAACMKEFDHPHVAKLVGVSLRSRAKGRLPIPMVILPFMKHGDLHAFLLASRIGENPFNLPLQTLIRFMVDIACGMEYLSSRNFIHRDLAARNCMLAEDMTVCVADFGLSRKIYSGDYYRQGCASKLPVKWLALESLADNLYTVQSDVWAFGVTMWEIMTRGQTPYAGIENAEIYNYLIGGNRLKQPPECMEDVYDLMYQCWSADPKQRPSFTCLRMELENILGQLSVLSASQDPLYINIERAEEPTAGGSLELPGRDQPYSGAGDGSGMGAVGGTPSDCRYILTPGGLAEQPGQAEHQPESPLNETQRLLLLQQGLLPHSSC

inhibition [1]: 15.3%
inhibition [2]: 33.2%
inhibition [3]: Dose-dependent effect
inhibition [6]: 26.8%
IC50 [7]: > 1000 nM
AUC(0-inf) [8]: 2380 ng·h/mL
inhibition [13]: 11.5%
inhibition [17]: 31.5%
IC50 (AGS): > 10 µM
inhibition [20]: Active
inhibition [23]: 36%
inhibition [24]: Active
IC50 [25]: > 1000 nM
SMILES: Fc1ccc(-c2cnc3nnc(C(F)(F)c4ccc5ncccc5c4)n3n2)cc1
IC50 [4]: > 10 µM
Ratio IC50 [5]: 10000
Ratio IC50 [9]: 10000
Ratio IC50 [10]: > 10000
Ratio IC50 [11]: 10000
Ratio IC50 [12]: > 10000
Ratio IC50 [14]: > 10000
Ratio IC50 [15]: 10000
Ratio IC50 [16]: > 10000
Ratio IC50 [18]: 10000
IC50 [19]: > 10 µM
Ratio IC50 [21]: > 10000
Ratio IC50 [22]: > 10000
